Results as given in ChEMBL document CHEMBL3232740, “Differences in conformational dynamics between Plasmodium falciparum and human Hsp90 orthologues enable the structure-based discovery of pathogen-selective inhibitors” (J Med Chem, 2014).
pIC50, pKd: −log10 of the molar value. Activity calls are given as the source filed them. No cut-off for these calls is given here.

Assays:
[1] = target: T1, HSP90 (Plasmodium falciparum 3D7, UniProt Q8IL32); experiment: Binding affinity to N-terminal FLAG-tagged Plasmodium falciparum recombinant HSP90 (1 to 223) expressed in Escherichia coli BL21(DE3) by microscale thermophoresis assay
T1 sequence (Q8IL32 whole entry): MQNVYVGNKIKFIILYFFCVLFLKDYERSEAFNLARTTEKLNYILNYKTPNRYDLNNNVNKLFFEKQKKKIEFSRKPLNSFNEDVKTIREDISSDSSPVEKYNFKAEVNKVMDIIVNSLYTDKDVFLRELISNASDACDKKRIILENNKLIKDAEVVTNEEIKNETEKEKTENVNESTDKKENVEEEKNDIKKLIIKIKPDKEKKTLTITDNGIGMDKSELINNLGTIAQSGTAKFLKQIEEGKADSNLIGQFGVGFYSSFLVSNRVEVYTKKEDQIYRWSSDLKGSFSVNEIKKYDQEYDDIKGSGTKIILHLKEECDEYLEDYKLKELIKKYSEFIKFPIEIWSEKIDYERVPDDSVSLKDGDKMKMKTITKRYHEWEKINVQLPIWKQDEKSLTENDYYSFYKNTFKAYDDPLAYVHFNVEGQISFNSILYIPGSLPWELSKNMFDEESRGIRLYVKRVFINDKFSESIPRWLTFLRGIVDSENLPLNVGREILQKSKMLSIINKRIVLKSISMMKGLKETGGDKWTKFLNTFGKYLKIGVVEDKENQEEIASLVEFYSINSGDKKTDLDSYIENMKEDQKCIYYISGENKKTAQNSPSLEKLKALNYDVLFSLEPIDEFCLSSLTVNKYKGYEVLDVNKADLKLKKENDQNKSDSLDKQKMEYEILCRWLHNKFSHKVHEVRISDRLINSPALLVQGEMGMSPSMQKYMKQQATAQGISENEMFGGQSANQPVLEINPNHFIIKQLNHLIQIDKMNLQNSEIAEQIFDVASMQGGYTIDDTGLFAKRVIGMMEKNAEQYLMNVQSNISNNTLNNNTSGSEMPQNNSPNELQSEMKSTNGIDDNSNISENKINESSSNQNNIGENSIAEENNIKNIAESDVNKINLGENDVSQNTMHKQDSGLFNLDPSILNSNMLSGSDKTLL
Summary of the method: (§1)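 Recombinant Pf Hsp90 proteins were expressed in E. coli BL21 DE3 pLysS in LB, induced with 0.5 mM IPTG for 18 h at 20 °C. They were purified by His-affinity then size exclusion, keeping the 33 kDa fractions. Ligand was titrated in 1:1 dilutions against 100 nM protein with 5% DMSO. MST was run at 40% LED and 40% MST power.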

[2] = Inhibition of Plasmodium falciparum HSP90 ISG-LGA mutant expressed in yeast assessed as growth inhibition of host after 72 hrs
Summary of the method: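 Host was an isogenic S. cerevisiae strain derived from DP533 (Δhsc82 Δhsp82 pdr5), carrying Flag-tagged PfHsp90 ISG-LGA/K313Q from a low-copy plasmid as its only Hsp90. Cultures were diluted to OD600 0.1 in minimal medium with 2% DMSO. OD600 was read every 30 min for 72 h. Growth % was maximal growth-curve slope relative to solvent-only; IC50 from triplicate dose-response.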

[3] = Ratio of IC50 for rat L6 cells to IC50 for Plasmodium falciparum NF54
Summary of the method: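 Ratio of two IC50s. P. falciparum NF54 was grown in human erythrocytes (Trager–Jensen) for a 72 h assay window, with growth read as [3H]hypoxanthine incorporation. Cytotoxicity was measured in rat skeletal myoblast L6 cells.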

[4] = tested on: L6; experiment: Cytotoxicity against rat L6 cells after 72 hrs by Alamar Blue assay; type: cell-based
[5] = Binding affinity to N-terminal FLAG-tagged Plasmodium falciparum recombinant HSP90 R98K mutant expressed in Escherichia coli BL21(DE3) by microscale thermophoresis assay; summary of the method: as §1
[6] = tested on: Plasmodium falciparum; experiment: Antiplasmodial activity against Plasmodium falciparum NF54 infected in human erythrocytes assessed as growth inhibition by [3H]hypoxanthine incorporation assay; type: functional, organism-based
[7] = tested on: Heat-shock protein (Plasmodium falciparum), Q25869 [K313Q]; experiment: Inhibition of Plasmodium falciparum HSP90 K313Q mutant expressed in yeast assessed as growth inhibition of host at 100 uM after 72 hrs
[8] = Binding affinity to N-terminal FLAG-tagged Plasmodium falciparum recombinant HSP90 ISG-LGA mutant expressed in Escherichia coli BL21(DE3) by microscale thermophoresis assay; summary of the method: as §1

Heat-shock protein (Plasmodium falciparum), Q25869 [K313Q], sequence (Q25869 whole entry K313Q): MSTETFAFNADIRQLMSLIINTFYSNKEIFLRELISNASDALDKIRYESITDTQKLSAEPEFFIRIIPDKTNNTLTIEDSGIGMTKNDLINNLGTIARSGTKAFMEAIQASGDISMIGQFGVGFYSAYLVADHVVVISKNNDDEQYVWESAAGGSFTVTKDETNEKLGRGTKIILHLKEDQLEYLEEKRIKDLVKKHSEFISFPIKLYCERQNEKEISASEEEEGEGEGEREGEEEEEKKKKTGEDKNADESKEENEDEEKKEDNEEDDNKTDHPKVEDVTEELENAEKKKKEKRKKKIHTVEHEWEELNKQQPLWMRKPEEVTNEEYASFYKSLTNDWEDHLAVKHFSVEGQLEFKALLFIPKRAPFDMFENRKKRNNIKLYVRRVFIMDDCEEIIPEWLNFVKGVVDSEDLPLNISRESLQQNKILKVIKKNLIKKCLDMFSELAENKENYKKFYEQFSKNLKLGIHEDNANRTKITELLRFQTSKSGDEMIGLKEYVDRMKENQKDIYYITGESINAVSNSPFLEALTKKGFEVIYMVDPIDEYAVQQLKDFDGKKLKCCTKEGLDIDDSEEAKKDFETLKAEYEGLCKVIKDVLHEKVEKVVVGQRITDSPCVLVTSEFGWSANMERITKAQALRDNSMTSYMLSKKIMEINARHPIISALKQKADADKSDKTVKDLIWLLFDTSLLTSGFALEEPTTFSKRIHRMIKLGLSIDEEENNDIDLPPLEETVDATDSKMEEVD

Structure (SMILES)	pKd [1]	Ratio IC50 [3]	pIC50 ([4]; Rattus norvegicus, L6, 72 h)	pIC50 ([6]; Plasmodium falciparum, NF54)	further results
COCC(=O)Nc1c(C(=O)OC)n(C)c2ncc(NC(C)CCC=C(C)C)cc12 (racemic)	3.94	–	–	–	–
COCC(=O)Nc1c(C(=O)OC)n(CCC(C)C)c2ncc(NC(C)CCC=C(C)C)cc12 (racemic)	4.85	>10	4.20	5.24	pIC50 [2]: 4.21; pKd [5]: 4.78
COCCn1c(C(=O)OC)c(NC(=O)Cc2ccccc2)c2cc(NC3CCCCCCC3)cnc21	–	–	–	–	inhibition [7]: Active
COCC(=O)Nc1c(C(=O)OC)n(CCC(C)C)c2ncc(NC3CCCCCCC3)cc12	4.60	>10	4.25	5.30	–
COC1=C2C[C@@H](C)C[C@H](OC)[C@H](O)[C@@H](C)/C=C(\C)[C@H](OC(N)=O)[C@@H](OC)/C=C\C=C(/C)C(=O)NC(=CC1=O)C2=O [GELDANAMYCIN]	–	–	–	–	pIC50 ([4]; l6): 5.22; pIC50 [6]: 6.83; pKd [8]: 6.99
COCC(=O)Nc1c(C(=O)OC)n(CCC(C)C)c2ncc(NC(C)C)cc12	3.76	4	4.25	4.86	–
